Source: ChEMBL document CHEMBL4831560, “Design, Synthesis, and Biological Evaluation of APN and AKT Dual-Target Inhibitors” (ACS Med Chem Lett, 2021)
Activity calls are given as the source filed them. No cut-off for these calls is given here.

How the values were obtained:
[1] = molecular target: T1, Aminopeptidase N (Sus scrofa) (UniProt P15145); test: Potency index, ratio of bestatin IC50 to test compound IC50 for inhibition of APN in pig kidney microsomes assessed as reduction in p-nitroanilide release using L-leu-p-nitroanilide as substrate incubated for 30 mins by UV absorption based analysis
T1 sequence (whole entry): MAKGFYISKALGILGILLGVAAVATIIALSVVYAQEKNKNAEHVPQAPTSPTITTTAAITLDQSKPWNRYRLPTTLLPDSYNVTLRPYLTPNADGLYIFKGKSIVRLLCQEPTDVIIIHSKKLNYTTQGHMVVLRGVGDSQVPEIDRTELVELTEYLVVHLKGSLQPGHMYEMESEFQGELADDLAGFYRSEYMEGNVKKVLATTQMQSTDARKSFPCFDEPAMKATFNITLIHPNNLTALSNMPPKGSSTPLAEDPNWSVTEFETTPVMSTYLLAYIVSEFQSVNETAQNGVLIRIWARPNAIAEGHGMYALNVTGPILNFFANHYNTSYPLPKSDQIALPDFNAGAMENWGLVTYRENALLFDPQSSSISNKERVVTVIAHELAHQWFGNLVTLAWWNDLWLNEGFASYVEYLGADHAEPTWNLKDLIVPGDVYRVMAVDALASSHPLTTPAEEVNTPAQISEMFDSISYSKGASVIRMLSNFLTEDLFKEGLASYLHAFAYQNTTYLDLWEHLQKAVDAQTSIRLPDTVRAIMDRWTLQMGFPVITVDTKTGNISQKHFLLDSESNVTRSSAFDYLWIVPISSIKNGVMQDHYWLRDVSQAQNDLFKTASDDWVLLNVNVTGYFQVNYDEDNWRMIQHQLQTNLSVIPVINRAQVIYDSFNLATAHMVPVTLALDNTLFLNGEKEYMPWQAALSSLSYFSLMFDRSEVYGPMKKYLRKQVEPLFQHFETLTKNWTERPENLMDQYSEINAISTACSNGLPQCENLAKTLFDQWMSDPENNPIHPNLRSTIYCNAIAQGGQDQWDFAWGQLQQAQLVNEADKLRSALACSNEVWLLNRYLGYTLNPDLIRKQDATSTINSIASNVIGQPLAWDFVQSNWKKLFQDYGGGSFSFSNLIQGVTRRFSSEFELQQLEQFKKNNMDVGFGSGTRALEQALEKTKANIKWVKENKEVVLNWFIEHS

[2] = molecular target: T2, RAC-alpha serine/threonine-protein kinase (Homo sapiens, UniProt P31749); conditions: dose 200.0 nM, time 40.0 min
T2 sequence (P31749 whole entry): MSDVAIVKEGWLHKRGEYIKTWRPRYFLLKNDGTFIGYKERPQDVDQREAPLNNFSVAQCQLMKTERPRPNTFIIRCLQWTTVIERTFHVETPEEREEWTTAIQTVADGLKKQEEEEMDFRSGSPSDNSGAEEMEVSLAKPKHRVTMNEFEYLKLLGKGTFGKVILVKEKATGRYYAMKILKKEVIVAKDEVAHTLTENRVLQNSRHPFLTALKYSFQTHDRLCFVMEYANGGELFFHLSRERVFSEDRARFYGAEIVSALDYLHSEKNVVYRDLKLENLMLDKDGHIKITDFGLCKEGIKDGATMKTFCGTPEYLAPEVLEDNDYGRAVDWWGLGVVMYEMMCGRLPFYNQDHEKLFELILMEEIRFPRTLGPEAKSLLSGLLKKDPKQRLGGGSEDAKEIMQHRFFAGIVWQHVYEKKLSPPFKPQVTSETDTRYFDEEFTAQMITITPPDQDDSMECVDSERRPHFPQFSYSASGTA

[3] = molecular target: T3, Aminopeptidase N (Sus scrofa, UniProt P15145); test: Inhibition of APN in pig kidney microsomes assessed as reduction in p-nitroanilide release using L-leu-p-nitroanilide as substrate incubated for 30 mins by UV absorption based analysis
T3 sequence (P15145 whole entry): T1 sequence (whole entry)

[4] = tested on: MCF7; test: Antiproliferative activity against human MCF7 cells assessed as reduction in cell viability incubated for 72 hrs by MTT assay; assay type: functional, cell-based; conditions: MCF7, 72 h
[5] = molecular target: T2, RAC-alpha serine/threonine-protein kinase; test: Inhibition of AKT1 (unknown origin) incubated for 40 mins in presence of ATP by Kinase-Glo reagent based luminescence analysis
[6] = tested on: AGS; test: Antiproliferative activity against human AGS cells assessed as reduction in cell viability incubated for 72 hrs by MTT assay; assay type: functional, cell-based
[7] = tested on: HUVEC; test: Anti-angiogenic activity against HUVEC cells assessed as inhibition of tubular structure formation at 10 uM […] by Matrigel based phase contrast microscopic analysis; assay type: functional, cell-based; conditions: Homo sapiens
[8] = tested on: NCI-H1975; test: Antiproliferative activity against human NCI-H1975 cells assessed as reduction in cell viability incubated for 72 hrs by MTT assay; assay type: functional, cell-based; conditions: NCI-H1975, 72 h
[9] = molecular target: T4, Serine/threonine-protein kinase AKT (Homo sapiens) (UniProt P31751+Q9Y243+P31749); test: Inhibition of AKT in human AGS cells assessed as inhibition of GSK3beta phosphorylation incubated for up to 6 hrs by immunoblot analysis; assay type: cell-based; conditions: dose 2-10 µM, time hrs <=6
T4 sequence (P31749 whole entry, looked up): as the sequence (P31749 whole entry) above
T4 sequence (P31751 whole entry, looked up): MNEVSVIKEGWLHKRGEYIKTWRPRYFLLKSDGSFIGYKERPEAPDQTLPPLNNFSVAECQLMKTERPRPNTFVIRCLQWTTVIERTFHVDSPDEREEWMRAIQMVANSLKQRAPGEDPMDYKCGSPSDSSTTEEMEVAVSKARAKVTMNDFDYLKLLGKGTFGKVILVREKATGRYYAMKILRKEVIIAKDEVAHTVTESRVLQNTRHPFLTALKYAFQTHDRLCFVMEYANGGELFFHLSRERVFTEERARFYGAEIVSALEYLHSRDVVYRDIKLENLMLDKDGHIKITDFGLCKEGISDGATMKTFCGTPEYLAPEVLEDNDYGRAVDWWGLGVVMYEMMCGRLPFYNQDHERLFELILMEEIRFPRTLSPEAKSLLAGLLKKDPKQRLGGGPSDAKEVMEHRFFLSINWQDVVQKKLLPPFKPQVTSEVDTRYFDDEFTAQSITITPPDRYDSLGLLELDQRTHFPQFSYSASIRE
T4 sequence (Q9Y243 whole entry, looked up): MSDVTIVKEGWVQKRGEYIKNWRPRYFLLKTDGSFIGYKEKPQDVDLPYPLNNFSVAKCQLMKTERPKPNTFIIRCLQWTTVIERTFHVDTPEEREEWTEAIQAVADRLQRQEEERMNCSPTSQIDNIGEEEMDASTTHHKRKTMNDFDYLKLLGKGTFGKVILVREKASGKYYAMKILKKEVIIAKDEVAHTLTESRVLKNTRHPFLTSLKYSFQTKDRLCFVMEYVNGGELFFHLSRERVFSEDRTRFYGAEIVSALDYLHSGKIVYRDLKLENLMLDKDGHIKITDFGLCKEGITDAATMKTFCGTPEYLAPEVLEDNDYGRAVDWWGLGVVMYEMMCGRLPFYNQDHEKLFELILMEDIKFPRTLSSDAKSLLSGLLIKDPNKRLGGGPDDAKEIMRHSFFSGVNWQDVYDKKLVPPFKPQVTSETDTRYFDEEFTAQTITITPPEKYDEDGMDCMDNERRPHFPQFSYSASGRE
In short: (§1)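 Western blot in AGS cells treated with DMSO or compound at 2 or 10 μM for 2 or 6 h. Phospho-GSK3β was probed with β-actin as loading control and blots were quantified. Three independent experiments were run, with Student's two-tailed t test against control.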

[10] = molecular target: T4, Serine/threonine-protein kinase AKT (Homo sapiens); test: Inhibition of AKT in human AGS cells assessed as inhibition of GSK3beta phosphorylation up to 10 uM by immunoblot analysis; assay type: cell-based; conditions: dose microM <=10, time 2-6 hrs, TDE = time-dependent effect; in short: as §1

CC(C)C[C@@H](NC(=O)C1CCN(c2ncnc3[nH]ccc23)CC1)C(=O)NO
Ratio IC50 [1]: 70 | inhibition [2]: 2% | IC50 [3]: 50 nM

O=C(NC1CCN(c2ncnc3[nH]ccc23)CC1)N[C@H](Cc1ccccc1)C(=O)NO
inhibition [2]: 7% | IC50 [3]: 900 nM

NC1(C(=O)N[C@@H](C(=O)NO)c2ccccc2)CCN(c2ncnc3[nH]ccc23)CC1
IC50 [4]: 24800 nM | IC50 [5]: 121 nM | IC50 [6]: 30700 nM | Activity [7]: Active | inhibition [2]: 60% | IC50 [3]: 960 nM | IC50 [8]: 20300 nM

COc1ccc(Cn2ccc3ccc(C(=O)NO)cc32)cc1
Activity [7]: inactive

NC1(C(=O)N[C@@H](Cc2c[nH]c3ccccc23)C(=O)NO)CCN(c2ncnc3[nH]ccc23)CC1
inhibition [2]: 5% | IC50 [3]: 127000 nM

NC1(C(=O)N[C@H](Cc2c[nH]c3ccccc23)C(=O)NO)CCN(c2ncnc3[nH]ccc23)CC1
inhibition [2]: 3% | IC50 [3]: 4160 nM

CC(C)[C@@H](NC(=O)C1(N)CCN(c2ncnc3[nH]ccc23)CC1)C(=O)NO
inhibition [2]: 6% | IC50 [3]: 470 nM

CC(C)C[C@@H](NC(=O)N1CCN(c2ncnc3[nH]ccc23)CC1)C(=O)NO
inhibition [2]: 29% | IC50 [3]: 210 nM

NC1(C(=O)N[C@H](Cc2ccccc2)C(=O)NO)CCN(c2ncnc3[nH]ccc23)CC1
inhibition [2]: 21% | IC50 [3]: 670 nM

NC1(C(=O)N[C@H](C(=O)NO)c2ccccc2)CCN(c2ncnc3[nH]ccc23)CC1
inhibition [2]: 35% | IC50 [3]: 1490 nM

O=C(NO)[C@@H](Cc1ccccc1)NC(=O)N1CCN(c2ncnc3[nH]ccc23)CC1
inhibition [2]: 11% | IC50 [3]: 260 nM

CC(C)[C@H](NC(=O)C1(N)CCN(c2ncnc3[nH]ccc23)CC1)C(=O)NO
inhibition [2]: 5% | IC50 [3]: 140000 nM

CC(C)C[C@H](NC(=O)C1(N)CCN(c2ncnc3[nH]ccc23)CC1)C(=O)NO
inhibition [2]: 7% | IC50 [3]: 32400 nM

O=C(N[C@@H](C(=O)NO)c1ccccc1)C1CCN(c2ncnc3[nH]ccc23)CC1
IC50 [3]: 390 nM

NC1(C(=O)N[C@@H](Cc2ccccc2)C(=O)NO)CCN(c2ncnc3[nH]ccc23)CC1
inhibition [2]: 2% | IC50 [3]: 159000 nM

O=C(NC1CCN(c2ncnc3[nH]ccc23)CC1)N[C@@H](C(=O)NO)c1ccccc1
IC50 [3]: 5400 nM

O=C(N[C@H](Cc1ccccc1)C(=O)NO)C1CCN(c2ncnc3[nH]ccc23)CC1
inhibition [2]: 7% | IC50 [3]: 710 nM

CC(C)C[C@@H](NC(=O)C1(N)CCN(c2ncnc3[nH]ccc23)CC1)C(=O)NO
inhibition [9]: Dose-Dependent Effect | IC50 [4]: 32700 nM | IC50 [5]: 270 nM | IC50 [6]: 52400 nM | Activity [7]: Active | inhibition [2]: 43% | IC50 [3]: 210 nM | IC50 [8]: 27400 nM | inhibition [10]: Tde

O=C(NO)[C@H](NC(=O)N1CCN(c2ncnc3[nH]ccc23)CC1)c1ccccc1
IC50 [3]: 1040 nM

CC(C)C[C@H](NC(=O)[C@@H](O)[C@H](N)Cc1ccccc1)C(=O)O [UBENIMEX]
IC50 [4]: > 200000 nM | IC50 [6]: > 200000 nM | Activity [7]: Active | IC50 [8]: > 200000 nM

CC(C)C[C@@H](NC(=O)NC1CCN(c2ncnc3[nH]ccc23)CC1)C(=O)NO
inhibition [2]: 4% | IC50 [3]: 710 nM

NC1(C(=O)N[C@@H](CCO)c2ccc(Cl)cc2)CCN(c2nc[nH]c3nccc2-3)CC1 [CAPIVASERTIB]
IC50 [4]: 4200 nM | IC50 [6]: 9600 nM | Activity [7]: inactive | IC50 [8]: 2700 nM
